Results published in ChEMBL document CHEMBL2401654, “Synthesis, characterization, and biological assessment of the four stereoisomers of the H(3) receptor antagonist 5-fluoro-2-methyl-N-[2-methyl-4-(2-methyl[1,3']bipyrrolidinyl-1'-yl)phenyl]benzamide” (Bioorg Med Chem Lett, 2013).
In brackets after ≈: the same amount, converted by molar mass.

How the values were obtained:
Cytochrome P450 3A4 = Cytochrome P450 3A4 (Homo sapiens, UniProt P08684); test: Inhibition of CYP3A4 (unknown origin); format: ADME
Chain of Cytochrome P450 3A4 (P08684 whole entry): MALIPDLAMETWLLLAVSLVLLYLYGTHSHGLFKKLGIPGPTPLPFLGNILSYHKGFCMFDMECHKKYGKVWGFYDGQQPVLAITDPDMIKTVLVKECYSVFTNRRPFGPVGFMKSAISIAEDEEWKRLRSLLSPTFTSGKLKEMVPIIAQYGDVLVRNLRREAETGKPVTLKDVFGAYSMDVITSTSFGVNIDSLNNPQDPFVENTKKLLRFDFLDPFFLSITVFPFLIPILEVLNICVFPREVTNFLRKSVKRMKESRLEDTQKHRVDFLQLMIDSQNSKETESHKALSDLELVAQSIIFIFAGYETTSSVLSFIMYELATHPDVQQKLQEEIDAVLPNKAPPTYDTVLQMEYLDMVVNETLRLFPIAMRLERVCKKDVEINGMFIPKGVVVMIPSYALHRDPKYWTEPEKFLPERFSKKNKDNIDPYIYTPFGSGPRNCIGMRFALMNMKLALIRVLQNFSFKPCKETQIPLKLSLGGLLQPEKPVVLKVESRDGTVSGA

[1] = Genotoxicity in micronucleus (unknown origin)
Histamine H3 receptor [2] = target: Histamine H3 receptor (Rattus norvegicus, UniProt Q9QYN8); test: Displacement of [3H]N-alpha-methylhistamine from recombinant rat histamine H3 receptor transfected in CHO cell membranes after 1 hr by scintillation counting analysis; set-up: species or system Membrane
Chain of Histamine H3 receptor (Rattus norvegicus, UniProt Q9QYN8) (Q9QYN8 whole entry): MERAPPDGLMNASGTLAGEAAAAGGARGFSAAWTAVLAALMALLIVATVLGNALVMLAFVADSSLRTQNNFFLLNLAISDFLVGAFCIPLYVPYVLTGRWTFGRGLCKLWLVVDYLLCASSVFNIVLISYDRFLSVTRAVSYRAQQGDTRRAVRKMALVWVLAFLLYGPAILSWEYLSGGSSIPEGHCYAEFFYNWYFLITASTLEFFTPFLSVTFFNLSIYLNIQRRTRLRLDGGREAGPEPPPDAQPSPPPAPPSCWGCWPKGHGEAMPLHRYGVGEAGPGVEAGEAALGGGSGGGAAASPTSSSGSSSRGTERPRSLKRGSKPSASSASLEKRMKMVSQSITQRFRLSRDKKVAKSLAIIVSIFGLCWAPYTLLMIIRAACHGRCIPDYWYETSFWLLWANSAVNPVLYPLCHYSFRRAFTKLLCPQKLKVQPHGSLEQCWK
Method in brief: (§1)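 Radioligand displacement of [3H]N-α-methylhistamine using membranes from CHO cells stably transfected with recombinant human or rat H3 receptor. Ki is presented as a range of multiple experiments (n ≥ 3).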

Cytochrome P450 1A2 = target: T1, Cytochrome P450 1A2 (Homo sapiens, UniProt P05177); test: Inhibition of CYP1A2 (unknown origin); format: ADME
T1 sequence (P05177 whole entry): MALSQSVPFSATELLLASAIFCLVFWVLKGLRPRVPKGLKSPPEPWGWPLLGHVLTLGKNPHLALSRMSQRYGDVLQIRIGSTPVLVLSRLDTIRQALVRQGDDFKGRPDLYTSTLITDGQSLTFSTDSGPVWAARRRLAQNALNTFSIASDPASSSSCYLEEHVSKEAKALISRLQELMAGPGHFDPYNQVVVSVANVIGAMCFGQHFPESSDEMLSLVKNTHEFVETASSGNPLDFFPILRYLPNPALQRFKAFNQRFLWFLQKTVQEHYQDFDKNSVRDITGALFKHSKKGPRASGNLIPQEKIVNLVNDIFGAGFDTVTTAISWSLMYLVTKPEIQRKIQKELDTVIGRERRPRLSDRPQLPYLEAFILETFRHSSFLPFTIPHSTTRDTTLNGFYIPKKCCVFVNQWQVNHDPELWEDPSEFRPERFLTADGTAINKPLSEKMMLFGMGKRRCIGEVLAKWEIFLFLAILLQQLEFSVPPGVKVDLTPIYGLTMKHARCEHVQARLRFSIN

hERG (KCNH2) [3] = target: T2, hERG (KCNH2) (Homo sapiens, UniProt Q12809); test: Inhibition of human ERG transfected in CHO cells at 1 uM by patch clamp assay relative to control; format: cell-based; conditions: CHO cells transfected with human ERG
T2 sequence (Q12809 whole entry): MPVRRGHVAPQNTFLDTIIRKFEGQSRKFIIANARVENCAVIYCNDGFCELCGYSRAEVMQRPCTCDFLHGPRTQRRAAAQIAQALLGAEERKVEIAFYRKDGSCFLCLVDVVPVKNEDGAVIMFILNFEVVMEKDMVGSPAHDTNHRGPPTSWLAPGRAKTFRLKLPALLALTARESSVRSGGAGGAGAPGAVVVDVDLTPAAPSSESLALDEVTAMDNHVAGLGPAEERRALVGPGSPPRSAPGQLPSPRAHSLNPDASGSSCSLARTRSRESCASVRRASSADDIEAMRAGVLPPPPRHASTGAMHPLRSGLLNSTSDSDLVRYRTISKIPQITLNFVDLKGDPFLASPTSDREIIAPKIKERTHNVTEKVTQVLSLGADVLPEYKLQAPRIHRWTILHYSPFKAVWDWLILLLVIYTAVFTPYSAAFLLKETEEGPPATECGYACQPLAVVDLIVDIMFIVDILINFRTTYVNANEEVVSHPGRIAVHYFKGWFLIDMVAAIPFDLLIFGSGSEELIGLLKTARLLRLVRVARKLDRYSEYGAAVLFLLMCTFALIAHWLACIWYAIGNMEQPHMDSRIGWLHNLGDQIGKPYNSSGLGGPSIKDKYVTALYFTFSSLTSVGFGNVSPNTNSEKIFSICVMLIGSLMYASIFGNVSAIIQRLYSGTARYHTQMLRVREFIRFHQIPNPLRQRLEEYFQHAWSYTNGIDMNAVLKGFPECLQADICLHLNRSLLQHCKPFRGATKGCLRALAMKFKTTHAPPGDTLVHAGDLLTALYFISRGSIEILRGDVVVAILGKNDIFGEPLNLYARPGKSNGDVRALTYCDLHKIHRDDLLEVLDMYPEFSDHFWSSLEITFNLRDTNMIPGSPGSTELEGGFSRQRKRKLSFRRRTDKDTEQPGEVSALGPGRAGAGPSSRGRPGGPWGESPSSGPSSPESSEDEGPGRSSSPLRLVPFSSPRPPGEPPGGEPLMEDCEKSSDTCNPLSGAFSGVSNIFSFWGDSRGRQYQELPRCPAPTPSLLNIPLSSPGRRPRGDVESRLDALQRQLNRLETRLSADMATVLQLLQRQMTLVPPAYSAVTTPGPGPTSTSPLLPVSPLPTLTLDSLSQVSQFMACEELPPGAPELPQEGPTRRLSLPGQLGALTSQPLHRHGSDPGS
Method in brief: (§2)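 Whole-cell patch clamp on CHO cells stably transfected with the human ERG gene.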

hERG (KCNH2) [4] = target: T2, hERG (KCNH2); test: Inhibition of human ERG transfected in CHO cells at 10 uM by patch clamp assay relative to control; format: cell-based; conditions: CHO cells transfected with human ERG; method in brief: as §2
[5] = Drug metabolism in rat liver microsomes at 5 uM after 20 mins; format: ADME, Microsome; conditions: read-out: Drug metabolism
Method in brief: (§3)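 Substrate at 5 µM incubated at 37 °C for 20 min with in-house liver microsome preparations (human, mouse or rat). Reported as the percentage of parent compound metabolized.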

Salmonella typhimurium = test: Mutagenic activity in Salmonella typhimurium by Ames test; format: toxicity, organism-based; conditions: salmonella enterica subsp. enterica serovar typhimurium
[6] = Drug metabolism in human liver microsomes at 5 uM after 20 mins; format: ADME, Microsome; conditions: read-out: Drug metabolism; method in brief: as §3
Histamine H3 receptor [7] = target: Histamine H3 receptor (Homo sapiens, UniProt Q9Y5N1); test: Displacement of [3H]N-alpha-methylhistamine from recombinant human histamine H3 receptor transfected in CHO cell membranes after 1 hr by scintillation counting analysis; method in brief: as §1
Chain of Histamine H3 receptor (Homo sapiens, UniProt Q9Y5N1) (Q9Y5N1 whole entry): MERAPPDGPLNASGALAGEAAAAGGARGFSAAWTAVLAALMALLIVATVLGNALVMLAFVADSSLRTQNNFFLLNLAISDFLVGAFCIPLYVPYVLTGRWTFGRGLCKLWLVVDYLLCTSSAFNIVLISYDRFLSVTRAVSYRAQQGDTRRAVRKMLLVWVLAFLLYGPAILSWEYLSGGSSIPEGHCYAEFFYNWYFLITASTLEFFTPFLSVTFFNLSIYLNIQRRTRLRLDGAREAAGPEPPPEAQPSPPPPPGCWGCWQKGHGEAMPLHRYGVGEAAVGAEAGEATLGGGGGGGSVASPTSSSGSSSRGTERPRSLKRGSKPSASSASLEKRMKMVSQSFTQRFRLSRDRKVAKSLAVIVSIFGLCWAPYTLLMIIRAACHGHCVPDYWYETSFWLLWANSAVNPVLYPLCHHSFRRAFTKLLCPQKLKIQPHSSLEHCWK

Cytochrome P450 2B6 = target: T3, Cytochrome P450 2B6 (Homo sapiens, UniProt P20813); test: Inhibition of CYP2B6 (unknown origin); format: ADME
T3 sequence (P20813 whole entry): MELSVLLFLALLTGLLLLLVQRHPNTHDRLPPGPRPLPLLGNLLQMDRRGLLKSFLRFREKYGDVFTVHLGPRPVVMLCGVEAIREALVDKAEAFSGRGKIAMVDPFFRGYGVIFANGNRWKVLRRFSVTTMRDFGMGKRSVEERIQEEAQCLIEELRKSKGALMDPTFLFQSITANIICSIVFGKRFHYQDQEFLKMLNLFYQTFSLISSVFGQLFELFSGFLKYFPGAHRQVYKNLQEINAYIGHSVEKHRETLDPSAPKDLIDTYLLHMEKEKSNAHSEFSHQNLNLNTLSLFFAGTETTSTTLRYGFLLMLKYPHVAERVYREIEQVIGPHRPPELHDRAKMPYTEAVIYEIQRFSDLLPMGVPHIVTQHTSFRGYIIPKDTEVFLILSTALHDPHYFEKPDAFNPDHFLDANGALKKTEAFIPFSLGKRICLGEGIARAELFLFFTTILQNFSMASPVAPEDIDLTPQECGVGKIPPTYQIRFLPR

Cytochrome P450 2C9 = Cytochrome P450 2C9 (Homo sapiens, UniProt P11712); test: Inhibition of CYP2C9 (unknown origin); format: ADME
Chain of Cytochrome P450 2C9 (P11712 whole entry): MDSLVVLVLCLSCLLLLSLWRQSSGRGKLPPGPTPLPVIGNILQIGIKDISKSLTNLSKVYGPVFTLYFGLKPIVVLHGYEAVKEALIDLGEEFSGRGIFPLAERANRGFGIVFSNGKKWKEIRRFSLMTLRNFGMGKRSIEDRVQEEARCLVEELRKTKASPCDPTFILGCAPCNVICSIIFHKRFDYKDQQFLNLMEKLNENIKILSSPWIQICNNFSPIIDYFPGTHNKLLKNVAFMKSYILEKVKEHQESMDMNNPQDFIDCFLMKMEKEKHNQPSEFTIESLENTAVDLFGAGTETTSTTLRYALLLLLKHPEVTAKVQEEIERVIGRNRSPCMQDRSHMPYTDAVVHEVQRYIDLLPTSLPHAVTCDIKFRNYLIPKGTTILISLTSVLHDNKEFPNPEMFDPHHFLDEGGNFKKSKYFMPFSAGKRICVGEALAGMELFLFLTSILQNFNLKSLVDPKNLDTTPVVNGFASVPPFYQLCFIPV

[8] = Drug metabolism in mouse liver microsomes at 5 uM after 20 mins; format: ADME, Microsome; conditions: read-out: Drug metabolism; method in brief: as §3
Cytochrome P450 2D6 = Cytochrome P450 2D6 (Homo sapiens, UniProt P10635); test: Inhibition of CYP2D6 (unknown origin); format: ADME
Chain of Cytochrome P450 2D6 (P10635 whole entry): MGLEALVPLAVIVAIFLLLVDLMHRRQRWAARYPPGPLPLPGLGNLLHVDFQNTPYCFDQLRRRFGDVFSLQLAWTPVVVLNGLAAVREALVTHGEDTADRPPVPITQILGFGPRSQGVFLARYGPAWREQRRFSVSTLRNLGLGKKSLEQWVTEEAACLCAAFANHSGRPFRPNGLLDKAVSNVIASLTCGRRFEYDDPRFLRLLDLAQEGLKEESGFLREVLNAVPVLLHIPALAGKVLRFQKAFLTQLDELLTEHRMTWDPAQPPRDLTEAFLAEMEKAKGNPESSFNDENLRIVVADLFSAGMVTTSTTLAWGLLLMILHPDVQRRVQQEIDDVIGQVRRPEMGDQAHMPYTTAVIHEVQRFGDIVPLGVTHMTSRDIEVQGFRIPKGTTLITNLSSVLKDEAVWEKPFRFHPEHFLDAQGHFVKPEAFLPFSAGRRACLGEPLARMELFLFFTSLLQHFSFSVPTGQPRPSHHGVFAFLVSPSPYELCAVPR

Cytochrome P450 2C19 = Cytochrome P450 2C19 (Homo sapiens, UniProt P33261); test: Inhibition of CYP2C19 (unknown origin); format: ADME
Chain of Cytochrome P450 2C19 (P33261 whole entry): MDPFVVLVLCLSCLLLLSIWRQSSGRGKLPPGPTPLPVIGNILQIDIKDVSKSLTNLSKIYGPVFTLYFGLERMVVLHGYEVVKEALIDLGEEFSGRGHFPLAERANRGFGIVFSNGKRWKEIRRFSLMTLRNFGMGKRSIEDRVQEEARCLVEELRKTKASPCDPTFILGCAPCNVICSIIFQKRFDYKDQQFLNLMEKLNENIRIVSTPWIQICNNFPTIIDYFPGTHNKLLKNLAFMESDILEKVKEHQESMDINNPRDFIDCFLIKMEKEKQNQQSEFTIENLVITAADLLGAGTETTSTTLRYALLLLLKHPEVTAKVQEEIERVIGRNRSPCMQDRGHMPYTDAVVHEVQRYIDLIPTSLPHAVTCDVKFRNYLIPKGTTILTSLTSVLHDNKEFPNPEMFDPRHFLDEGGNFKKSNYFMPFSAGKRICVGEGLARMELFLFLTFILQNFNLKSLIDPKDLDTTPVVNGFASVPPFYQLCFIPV

[9] = Solubility of the compound in PBS buffer at pH 7.4; format: physicochemical
Method in brief: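 Solubility measured in PBS at pH 7.4.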

[10] = target: Voltage-gated inwardly rectifying potassium channel KCNH2 (Homo sapiens, UniProt Q12809); test: Inhibition of human ERG transfected in CHO cells by patch clamp assay; format: cell-based; method in brief: as §2
[11] = Partition coefficient, log P of the compound; format: physicochemical; conditions: octanol/water
[12] = Distribution coefficient, log D of the compound; format: physicochemical; conditions: octanol/water

IC50 (Cytochrome P450 3A4) [µM] | Ki (Histamine H3 receptor [2]) [µM] | IC50 (Cytochrome P450 1A2) [µM] | metabolised at 20 min, 5 µM [5] [%] | metabolised at 20 min, 5 µM [6] [%] | Ki (Histamine H3 receptor [7]) [µM] | IC50 (Cytochrome P450 2B6) [µM] | IC50 (Cytochrome P450 2C9) [µM] | metabolised at 20 min, 5 µM [8] [%] | IC50 (Cytochrome P450 2D6) [µM] | IC50 (Cytochrome P450 2C19) [µM] | solubility [9] [µg/mL] | logP [11] | logD [12] | Compound | Activity [1] | inhibition at 1 µM (hERG (KCNH2) [3]) [%] | inhibition at 10 µM (hERG (KCNH2) [4]) [%] | Activity (Salmonella typhimurium) | IC50 [10] [µM]
> 30 | 0.093 | > 30 | 60 | 7 | 0.82 | > 30 | > 30 | 29 | > 30 | > 30 | – | – | – | Cc1cc(N2CC[C@H](N3CCC[C@H]3C)C2)ccc1NC(=O)c1cc(F)ccc1C | Non-toxic | 43 | 84.3 | Non-toxic | –
> 30 | 0.011 | > 30 | 36 | 5 | 0.018 | > 30 | > 30 | 20 | > 30 | > 30 | 88.5 (≈ 224 µM) | 3.55 | 2.09 | Cc1cc(N2CC[C@@H](N3CCC[C@@H]3C)C2)ccc1NC(=O)c1cc(F)ccc1C | Non-toxic | 38.8 | 88.6 | Non-toxic | 1.8
